What was measured:
MDA-MB-231 cells = assay: flow cytometry binding of EDBp-Cy5 to cells; assay type: cell-based; conditions: 1 µM, 37 °C, 60 min
Method in brief: (§1)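 Cells were grown in DMEM with 10% FBS at 37 °C and 5% CO2, then seeded at 1 × 10^6 cells/ml in 6-well plates. They were stained with 1 µM Cy5-labelled test compound, or a Cy5-labelled cyclic control peptide, for 60 min at 37 °C. Cells were washed three times with PBS and analysed by flow cytometry for Cy5 signal.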

[1] = tested on: subcutaneous MDA-MB-231-luc tumor; assay: NIRF imaging, subcutaneous tumor model mice; assay type: in vivo
Method in brief: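 Female BALB/c-nude mice, 6 weeks old, received 1 × 10^6 MDA-MB-231-luc cells s.c. in PBS with 30% matrigel. The Cy5-labelled test compound (1 µmol) was injected i.v. via tail vein. IVIS whole-body imaging at 48 h used excitation 640 nm and emission 680 nm. Luminescence was read from 10 min after i.p. luciferin 150 mg/kg. Organs and tumour were imaged ex vivo after euthanasia, with semiquantitative fluorescence intensity, n = 3.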

EMT6 cells = assay: flow cytometry binding of EDBp-Cy5 to cells; assay type: cell-based; conditions: 1 µM, 37 °C, 60 min
Method in brief: as §1

MCF7 cells = assay: flow cytometry binding of EDBp-Cy5 to cells; assay type: cell-based; conditions: 1 µM, 37 °C, 60 min
Method in brief: as §1

[2] = tested on: EDB-FN in MDA-MB-231 cells; assay: confocal immunofluorescence colocalization with EDB-FN; assay type: cell-based; conditions: confocal microscopy, 1 µM, 37 °C, 2 h
Method in brief: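 MDA-MB-231 cells were seeded at 1 × 10^5 cells/ml in confocal dishes. They were incubated with 1 µM Cy5-labelled test compound for 2 h at 37 °C, washed six times with PBST, and fixed in 4% paraformaldehyde. Permeabilization used 0.25% Triton X-100 and blocking used 5% BSA for 30 min. Anti-EDB-FN mAb (1:1000) was applied overnight at 4 °C. Alexa Fluor 488 anti-rabbit (4 µg/mL) was applied 1 h at RT. Nuclei were stained with DAPI and imaged by confocal microscopy.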

## AVRTSAD-PEG4-K-Cy5 [EDBp-Cy5]
MDA-MB-231 cells
  cell binding ability: high
[1]; 48 h after i.v. injection of 1 µmol, whole-body imaging
  enrichment in subcutaneous tumor (NIRF imaging): significantly enriched
[1]; 48 h after injection, organs collected, n = 3
  ex vivo distribution in main organs and tumor (NIRF): observed mainly in the kidney and subcutaneous tumor
EMT6 cells
  cell binding ability: moderate
MCF7 cells
  cell binding ability: moderate
[2]
  colocalization with EDB-FN: colocalized with EDB-FN

From paper PMC11437091 (Scientific Reports, 2024)
